# Screening results from PubChem BioAssay.
# HNF4A DNA FP = change in binding of human HNF4 alpha to DNA; P41235; activity change, % at 10 µM; 0.3% of 360,000 active; HNF4a-FITC DNA binding, fluorescence polarization, 1 h; in the data active means activity change above about 30%, passing the limit was not always enough
# Target sequence (P41235 whole entry, looked up): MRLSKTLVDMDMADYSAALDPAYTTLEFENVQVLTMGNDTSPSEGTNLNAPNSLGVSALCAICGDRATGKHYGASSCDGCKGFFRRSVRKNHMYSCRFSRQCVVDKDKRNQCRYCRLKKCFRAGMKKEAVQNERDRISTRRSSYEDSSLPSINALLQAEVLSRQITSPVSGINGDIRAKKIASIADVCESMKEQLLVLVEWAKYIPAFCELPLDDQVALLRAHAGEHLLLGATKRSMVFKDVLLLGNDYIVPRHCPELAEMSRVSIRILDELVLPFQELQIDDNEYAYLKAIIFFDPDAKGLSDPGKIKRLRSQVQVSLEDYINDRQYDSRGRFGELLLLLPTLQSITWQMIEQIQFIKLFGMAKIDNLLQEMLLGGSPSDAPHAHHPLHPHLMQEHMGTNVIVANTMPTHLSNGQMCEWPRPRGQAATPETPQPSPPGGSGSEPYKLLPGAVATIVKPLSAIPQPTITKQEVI
# TPT1 inhibitor = C. albicans TPT1 enzyme inhibition; recombinant caTPT1, FP RNA substrate dephosphorylation; inhibition, % at 5 µM; 0.81% of 300,000 active;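 active means inhibition above the mean of all tested compounds plus 3 SD, set per screening campaign, cut at about 24% in these data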;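 further: plate controls were DMSO alone for no effect and ferristatin control at 100 nM for full effect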
# CSN deneddyl inh = inhibitors of human CSN-mediated cullin deneddylation; Q92905; Purified CSN, SCF-Nedd8-OG deneddylation, fluorescence polarization; inhibition, % at 12.5 µM; 0.38% of 360,000 active; AID 651999;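 active means pattern-corrected inhibition above about 35%, with an unprinted fluorescence ratio check between 0.5 and 1.5, limit read from the data, passing the limit was not always enough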;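 further: 0% = enzyme with substrate and 100% = substrate without enzyme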
#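 Assay system: purified human Csn5 enzyme expressed in HEK293T cells; Input: 0.24 nM Csn5 enzyme, final concentration; Reagent: 10 nM SCFSkp2-Nedd8OG; Compound dosing: 12.5 µM single point; Times: reaction 90 min, room temperature; Technique: fluorescence polarization readout.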
# Rev-erbA mod = modulators of human Rev-erb alpha DNA binding | Rev-erbα–FITC-DNA binding, fluorescence polarization, 90 min | activity, % at 10 µM | 0.79% of 370,000 active | AID 1259318;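 active means activity above about 14%, limit read from the data; passing the limit was not always enough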;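 further: 0% = DMSO wells with 35 nM protein and 100% = DMSO wells with 750 nM protein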
# caTPT1 confirm = TPT1 (C. albicans) inhibition, confirmation. shares compounds with TPT1 inhibitor. recombinant caTPT1, fluorescence polarization, RNase T1 coupled. inhibition, % at 5 µM. 74% of 2,400 active;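 active means inhibition above the primary screen limit, the mean inhibition of all tested compounds plus 3 SD, cut at about 25% in these data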
# RNase T1 counter = blocks Aspergillus oryzae RNase T1, a TPT1 counter-screen. RNase T1 cleavage, fluorescence polarization, 1536-well. shares compounds with TPT1 inhibitor. 83% of 2,400 active. AID 2153. inhibition, % at 5 µM;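 active means inhibition above the solvent-only control well mean plus 3 SD, limit set per screening run, cut at about 23% in these data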;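 further: plate controls were DMSO wells with enzyme for no effect and wells without RNase T1 for full effect; inhibitors block cleavage so intact labeled substrate keeps polarization high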
# Target sequence (P00651 whole entry, looked up): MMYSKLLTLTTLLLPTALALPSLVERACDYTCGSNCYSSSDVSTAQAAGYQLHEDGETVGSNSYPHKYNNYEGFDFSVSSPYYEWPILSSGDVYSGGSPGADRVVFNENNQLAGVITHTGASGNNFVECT
# Numbers without * were called inactive; / = not tested or not shown. Only some compounds are listed: those with a hit (about 1.7% of all), similar ones and a draw of the others.
SMILES,HNF4A DNA FP,TPT1 inhibitor,CSN deneddyl inh,Rev-erbA mod,caTPT1 confirm,RNase T1 counter
CCc1ccc(C2C(C#N)=C(N)SC(N)=C2C#N)cc1,140,106*,-37,5,73*,86*
COc1cc(/C=C2/SC(=NCc3ccccc3)N(Cc3ccccc3)C2=O)ccc1O,4,16,6,-2,/,/
CCC(C(=O)O)N1C(=O)/C(=C/c2cccn2C)SC1=S (centres undefined),101*,118*,82*,6,124*,130*
Cc1ccnc(N/C=C(\C#N)c2nc(-c3cccc(Br)c3)cs2)c1,-13,30*,-72,0,26*,40*
CC(Nc1c([N+](=O)[O-])c(=O)oc2ccccc12)C(Cl)c1ccccc1 (centres undefined),-1,-2,0,6,/,/
O=C(/C=C/c1cn(CC(O)CN2CCCCC2)c2ccccc12)c1cccs1 (centres undefined),22,64*,34,19,65*,72*
Cc1ccc(N=C2NC(=O)/C(=C/c3cccs3)S2)cc1C,34,30*,33,2,46*,59*
CNC(=O)C1CC(=O)N(c2ccc(OCC(=O)Nc3ccccc3)cc2)C1 (centres undefined),-2,/,1,-2,/,/
NC(=O)c1cc[n+](CC2=C(C(=O)O)N3C(=O)[C@@H](NC(=O)C(c4ccccc4)S(=O)(=O)[O-])[C@H]3SC2)cc1 (some centres undefined),-78,41*,17,/,39*,9
O=C(Cn1c(Cc2ccccc2)nc2ccccc21)NCc1ccc2c(c1)OCO2,1,61*,-1,2,10,16
NC(=O)CSc1nc2ccccc2c(=O)n1-c1ccccc1,3,3,-5,-2,/,/
CCOC(=O)c1c(NC(=S)Nc2cccc(C)c2)sc2c1CC(C)(C)SC2,4,31*,-2,6,26*,32*
O=C1S/C(=C\c2ccc(N3CCOCC3)o2)C(=O)N1Cc1ccc(F)cc1,130,142*,115,/,168*,165*
CCn1c(C)cc(/C=C2/SC(=S)NC2=O)c1C,6,98*,-10,-1,105*,119*
CC(=O)Oc1ccc(C(=O)Nc2ccccc2C(=O)N2CCCC2)cc1,1,49*,0,0,4,8
CCSc1ncc(/C=N/Nc2ccccc2)n1C,2,-3,1,4,/,/
CC(=Nc1ccc(Cl)cc1N)c1c(O)cc(C)oc1=O,/,/,/,-6,/,/
CSc1nnc(C)c(/C=C/Nc2ccc(F)cc2)n1,17,116*,-6,/,101*,105*
Cc1cc(O)cc(=O)n1-c1cccc([N+](=O)[O-])c1,/,/,/,4,/,/
CCN(CC)c1ccc(/C=C2\C(=O)c3ccc(C(=O)O)cc3C2=O)cc1,84*,143*,110,-5,122*,116*
CC1(C)S[C@@H]2[C@H](NC(=O)[C@H](C(=O)O)c3cccs3)C(=O)N2[C@H]1C(=O)O,/,/,/,9,/,/
COc1ccc(/C=N/Nc2ccc(C(F)(F)F)cc2[N+](=O)[O-])cc1,0,62*,-2,1,7,12
O=C(c1cccc(Br)c1)N1CCC(Oc2cccnc2)CC1,/,/,/,-3,/,/
O=C1NC(=S)N/C1=C/c1cc([N+](=O)[O-])ccc1O,-2,43*,8,3,43*,52*
c1ccc2c(c1)nc(N1CCCCC1)c1ccccc12,-4,1,0,-1,/,/
SMILES,HNF4A DNA FP,TPT1 inhibitor,CSN deneddyl inh,Rev-erbA mod,caTPT1 confirm,RNase T1 counter
CN(C)c1ccc(/C=C(/NC(=O)c2ccccc2)C(=O)NCCN2CCOCC2)cc1,5,49*,9,0,11,17
Cc1cc(C=C2C(=O)c3ccccc3C2=O)c(C)n1-c1cccc(C(=O)O)c1,2,31*,5,2,41*,51*
O=C(Nc1ccc(N2C(=O)CC(c3ccccc3)C2=O)c(Cl)c1)c1ccccn1 (centres undefined),/,/,/,6,/,/
C[C@@H](O)[C@H](N)C(=O)O,/,/,/,-1,/,/
Cc1cc(/C=C2\SC(=S)NC2=O)c(C)[nH]1,57*,131*,93,-13,97*,108*
CCCC(NC(=O)c1c(C)noc1C)C12CC3CC(CC(C3)C1)C2 (centres undefined),0,81*,3,0,25*,35*
Oc1c(C=Nc2ccccc2)sc(=S)n1Cc1ccccc1,24,43*,15,2,43*,59*
Cc1c(C(=O)N(C)Cc2ccc(F)cc2)sc(=O)n1Cc1ccc(Cl)c(Cl)c1,1,/,-1,6,/,/
O=[N+]([O-])c1ccc(C[n+]2cccc3ccccc32)cc1,4,56*,17,5,27*,36*
COc1ccc(N=Cc2oc3ccc4ccccc4c3c2O)cc1,35,114*,23,-24,71*,75*
CCn1c(=O)c(C(=O)CN2c3ccccc3CC2C)c(N)n(Cc2ccccc2)c1=O (centres undefined),0,5,4,0,/,/
CCc1ccc(/C=C/c2c[nH]c3ccccc23)[n+](CC)c1,17,31*,1,22,29*,38*
CCc1ccccc1NC(=O)CSc1nc2ccccc2nc1N1CCOCC1,3,0,3,15,/,/
Cc1cc(C(F)(F)F)c2c(n1)sc1c(O)cc(=O)[nH]c12,5,-5,0,-2,/,/
CC1=Nc2ccc(C)cc2/C1=C/c1c(N)n2nc(CC(=O)N3CCOCC3)sc2nc1=O,10,35*,14,-1,24,36*
CC1=[N+](C)N(c2ccccc2)C(=O)C1N=Cc1c(Cl)cccc1Cl (centres undefined),1,133*,-1,-1,7,11
Cn1nnnc1SCC1=C(C(=O)O)N2C(=O)[C@H](NC(=O)C(O)c3ccccc3)C2SC1 (some centres undefined),/,/,/,0,/,/
O=C(Nc1nnc(-c2ccccc2)s1)c1ccccc1F,-3,-2,-9,-3,/,/
CN[C@@H]1[C@H](O)[C@@H](O[C@@H]2[C@@H](O)[C@H](O[C@H]3OC(CN)=CC[C@H]3N)[C@@H](N)C[C@H]2N)OC[C@]1(C)O,/,/,/,-8,/,/
N#C/C(=C/c1ccncc1)c1nc2ccccc2s1,6,30*,13,1,14,21
C#CCN1CC(COc2ccccc2)Oc2cccc(Oc3ccc(OC)cc3)c2S1(=O)=O (centres undefined),/,/,/,6,/,/
Cc1cc(=O)oc2cc(OCC(=O)c3ccccc3)ccc12,-4,0,-1,-3,/,/
COc1cccc(C(=O)Nc2nnc(-c3ccccc3)s2)c1,4,/,2,13,/,/
Cc1ccc(CNc2ccc3c(c2)OCO3)c(C)c1,/,26*,/,/,20,35*
COC(=O)c1cc(NC(=O)c2ccccc2)c(=O)oc1C/C=N\OCc1ccc(Cl)cc1Cl,24,31*,16,4,28*,36*
CCOC(=O)c1ccc(N2CC(O)=C(c3nc4ccccc4c(=O)[nH]3)C2=N)cc1,15,47*,7,-2,41*,52*
